Reference: ChEMBL document CHEMBL1671645, “Pharmacokinetics and absorption of posaconazole oral suspension under various gastric conditions in healthy volunteers” (Antimicrob Agents Chemother, 2009)

Experiments:
[1] = test system: Homo sapiens; experiment: Toxicity in healthy human assessed as dizziness at 400 mg administered as single dose suspension coadministered with nutritional supplement and 4 mg loperamide as two 2 mg tablets; assay type: organism-based; settings: in vivo
In short: (§1)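 Three-way randomized crossover in 13 healthy volunteers with a 7- to 10-day washout. Each period was one 400-mg oral posaconazole suspension dose with a nutritional supplement. Metoclopramide 10 mg was given orally three times daily on the day before and the day of dosing; loperamide was a single 4 mg. Safety was assessed from adverse events, tabulated by body system and severity per treatment.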

[2] = test system: Homo sapiens; experiment: Toxicity in healthy human assessed as asthenia at 400 mg BID, po administered as suspension for 7 days coadministered with nutritional supplement; assay type: organism-based; settings: in vivo, 168 h
In short: (§2)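 Healthy volunteers monitored for adverse events, vital signs, clinical laboratory values and 12-lead ECG. Adverse events tabulated by body system or organ class and severity and summarized by treatment across the crossover regimens.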

[3] = Apparent volume of distribution in fasted healthy human at 400 mg administered as single dose suspension after consumption of high fat meal; assay type: ADME, organism-based; settings: in vivo, read-out: Vc/F
In short: (§3)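 In a crossover of 12 healthy subjects, each took a single 400 mg oral suspension dose 5 min before, midway through (about 10 min into a 20-min meal), or 20 min after a high-fat meal of about 50 g fat. Plasma was drawn 0–168 h and measured by LC-MS/MS. Parameters are noncompartmental, with AUC to the last measurable time.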

[4] = Apparent volume of distribution in fasted healthy human at 400 mg administered as single dose suspension 5 mins before consumption of high fat meal; assay type: ADME, organism-based; settings: in vivo, read-out: Vc/F; in short: as §3
[5] = Half life in fasted healthy human at 400 mg administered as single dose suspension; assay type: ADME, organism-based; settings: in vivo
In short: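 Single oral suspension dose in fasting healthy volunteers, alone, with 12 oz ginger ale, after esomeprazole 40 mg once each morning days −2 to 1, or both; four-way crossover, 7–10-day washout. EDTA plasma 0–168 h. LC-MS/MS (LLOQ 5.00 ng/ml). t1/2 = ln(2)/K from terminal log-linear regression; Tmax median.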

[6] = test system: Homo sapiens; experiment: Apparent total body clearance in fasted healthy human at 400 mg BID, po administered as suspension for 7 days; assay type: ADME, organism-based; settings: in vivo, 168 h
In short: (§4)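 Twelve healthy subjects took oral suspension for 7 days as 400 mg BID or 200 mg QID, either fasting or with a Boost-type nutritional supplement, in a crossover with 14–21 day washouts. Nonfat snacks of 800 cal/day or less were allowed. Plasma was sampled 0–168 h after the day-7 morning dose only and analysed by LC-MS/MS. AUC is AUC_τ, normalized to dose.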

[7] = Cmax in fasted healthy human plasma at 400 mg administered as single dose suspension coadministered with proton pump inhibitor; assay type: ADME, organism-based; design: dose 400 mg
In short: (§5)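 This was a four-way crossover in 12 healthy subjects with 7–10 day washouts. Each took one fasting 400 mg oral suspension dose, with 12 oz ginger ale and/or esomeprazole 40 mg once each morning on days −2 to 1, with dosing on day 1. Plasma was sampled 0–168 h and measured by LC-MS/MS (LLOQ 5.00 ng/ml). Analysis was noncompartmental, with CL/F = dose/AUC_I and V/F = (CL/F)/K.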

[8] = Tmax in healthy human at 200 mg QID, po administered as suspension for 7 days coadministered with nutritional supplement; assay type: ADME, organism-based; settings: in vivo
In short: (§6)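 Healthy volunteers given oral suspension (40 mg/ml) for 7 days, fasted or with nutritional supplement (Boost); four-way crossover, 14–21-day washout, nonfat snacks ≤800 cal/day allowed. On day 7 only the morning dose was given; plasma sampled predose to 168 h after it. LC-MS/MS (LLOQ 5.00 ng/ml). t1/2 = ln(2)/K from log-linear terminal slope; Tmax as median.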

[9] = test system: Homo sapiens; experiment: Toxicity in healthy human assessed as asthenia at 400 mg BID, po administered as suspension for 7 days; assay type: organism-based; settings: in vivo, 168 h; in short: as §2
[10] = test system: Homo sapiens; experiment: Toxicity in healthy human assessed as fatigue at 400 mg administered as single dose suspension coadministered with nutritional supplement and 4 mg loperamide as two 2 mg tablets; assay type: organism-based; settings: in vivo; in short: as §1
[11] = test system: Homo sapiens; experiment: Toxicity in healthy human assessed as adverse events at 400 mg administered as single dose suspension coadministered with acidic carbonated beverage; assay type: organism-based; settings: in vivo; in short: as §2
[12] = Half life in healthy human at 400 mg administered as single dose suspension coadministered with nutritional supplement and 10 mg metoclopramide; assay type: ADME, organism-based; settings: in vivo
In short: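 Single oral suspension dose with nutritional supplement, alone or with metoclopramide 10 mg orally three times daily on the day before and the day of dosing; three-way crossover, 7–10-day washout. EDTA plasma predose to 168 h, LC-MS/MS (LLOQ 5.00 ng/ml). t1/2 = ln(2)/K from terminal slope; Tmax median.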

[13] = Cmax in fasted healthy human plasma at 400 mg administered as single dose suspension after 20 mins after consumption of high fat meal; assay type: ADME, organism-based; design: dose 400 mg; in short: as §3
[14] = Half life in fasted healthy human at 400 mg administered as single dose suspension after 20 mins after consumption of high fat meal; assay type: ADME, organism-based; settings: in vivo
In short: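 Single oral suspension dose in healthy volunteers while fasting, 5 min before, midway through (about 10 min into a 20-min meal), or 20 min after a high-fat meal (approx 50 g fat); four-way crossover, 7–10-day washout. Plasma 0–168 h by LC-MS/MS (LLOQ 5.00 ng/ml). t1/2 = ln(2)/K; Tmax median.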

[15] = Cmax in fasted healthy human plasma at 400 mg administered as single dose suspension; assay type: ADME, organism-based; design: dose 400 mg
[16] = Apparent total body clearance in fasted healthy human at 400 mg administered as single dose suspension coadministered with proton pump inhibitor; assay type: ADME, organism-based; settings: in vivo; in short: as §5
[17] = Half life in healthy human at 400 mg administered as single dose suspension coadministered with nutritional supplement and 4 mg loperamide as two 2 mg tablets; assay type: ADME, organism-based; settings: in vivo
In short: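 Oral suspension (40 mg/ml) single dose with nutritional supplement plus loperamide 4 mg single dose, healthy volunteers, three-way crossover with 7–10-day washout. EDTA plasma drawn predose and 1–168 h postdose. LC-MS/MS assay (LLOQ 5.00 ng/ml). Noncompartmental parameters; Tmax reported as median (range).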

[18] = Cmax in fasted healthy human plasma at 400 mg BID, po administered as suspension for 7 days; assay type: ADME, organism-based; design: dose 400 mg, route oral; in short: as §4
[19] = AUC in healthy human at 400 mg administered as single dose suspension coadministered with nutritional supplement; assay type: ADME, organism-based; settings: plasma
In short: (§7)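 A three-way crossover in 13 healthy subjects gave one 400 mg oral suspension dose with a nutritional supplement, either alone, with metoclopramide 10 mg orally three times daily on the day before and the day of dosing, or with a single 4 mg dose of loperamide. Plasma was taken 0–168 h for LC-MS/MS. Analysis was noncompartmental.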

[20] = Apparent total body clearance in healthy human at 400 mg administered as single dose suspension coadministered with nutritional supplement and 4 mg loperamide as two 2 mg tablets; assay type: ADME, organism-based; settings: in vivo, po; in short: as §7
[21] = Apparent total body clearance in fasted healthy human at 400 mg administered as single dose suspension after 20 mins after consumption of high fat meal; assay type: ADME, organism-based; settings: in vivo; in short: as §3
[22] = Apparent total body clearance in fasted healthy human at 400 mg administered as single dose suspension; assay type: ADME, organism-based; settings: in vivo
[23] = Half life in fasted healthy human at 400 mg BID, po administered as suspension for 7 days; assay type: ADME, organism-based; settings: in vivo; in short: as §6
[24] = Tmax in fasted healthy human at 400 mg BID, po administered as suspension for 7 days; assay type: ADME, organism-based; settings: in vivo; in short: as §6
[25] = AUC in fasted healthy human at 400 mg administered as single dose suspension coadministered with acidic carbonated beverage; assay type: ADME, organism-based; settings: plasma; in short: as §5
[26] = Half life in fasted healthy human at 200 mg QID, po administered as suspension for 7 days; assay type: ADME, organism-based; settings: in vivo; in short: as §6

**Q.** What does the source list for `CC[C@@H]([C@H](C)O)n1ncn(-c2ccc(N3CCN(c4ccc(OC[C@@H]5CO[C@@](Cn6cncn6)(c6ccc(F)cc6F)C5)cc4)CC3)cc2)c1=O` [POSACONAZOLE]?
**A.** Activity [1]: 15%; Activity [2]: 25%; Vd/F [3]: 757 L; Vd/F [4]: 1900 L; half-life [5]: 27.4 h; CL/F [6]: 54.6 L/h; Cmax [7]: 76.7 ng/mL; Tmax [8]: 4 h; Activity [9]: 25%; Activity [10]: 15%; Activity [11]: 25%; half-life [12]: 27.7 h; Cmax [13]: 544 ng/mL; half-life [14]: 22.6 h; Cmax [15]: 151 ng/mL; CL/F [16]: 1930 mL/min; half-life [17]: 27.5 h; Cmax [18]: 982 ng/mL; AUC [19]: 8960 ng·h/mL; CL/F [20]: 743 mL/min; CL/F [21]: 395 mL/min; CL/F [22]: 1390 mL/min; half-life [23]: 25.7 h; Tmax [24]: 6 h; AUC [25]: 9610 ng·h/mL; half-life [26]: 34.7 h
